Test results taken from ChEMBL document CHEMBL2202972, “Synthesis and biological evaluation of 2-substituted-4-(3',4',5'-trimethoxyphenyl)-5-aryl thiazoles as anticancer agents” (Bioorg Med Chem, 2012).
Calls of active or inactive are those of the source. The calls are words filed in the database; no cut-off is given here.

Assays:
HL-60 = experiment: Antiproliferative activity against human HL60 cells after 72 hrs by MTT assay; format: functional, cell-based; details: HL-60, 72 h
Jurkat [1] = experiment: Cell cycle arrest in human Jurkat cells assessed as decrease in accumulation of cells at G1 phase after 24 hrs by propidium iodide staining based flow cytometric analysis; format: functional
How it was run: (§1)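 HeLa or Jurkat cells (5 × 10⁵, exponential growth) treated 24 h with 31–500 nM compound. Cells fixed in ice-cold 70% ethanol, treated with lysis buffer containing RNase A and 0.1% Triton X-100, then stained with propidium iodide. DNA content measured by flow cytometry to give phase distribution. Mean ± SEM of three independent experiments.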

[2] = Antiproliferative activity against human doxorubicin-resistant LoVo/DX cells overexpressing P-glycoprotein after 72 hrs by MTT assay; format: functional, cell-based
How it was run: (§2)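 Resistant sublines cultured under selection: LoVo^Doxo (doxorubicin-resistant LoVo subclone) in complete Ham's F12 with doxorubicin 0.1 μg/mL; A549-T12 in complete DMEM with taxol 12 nM. Seeded at 8 × 10³ per well, 18 h preincubation, then 72 h compound exposure at 37 °C. MTT read-out.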

HeLa [3] = experiment: Cell cycle arrest in human HeLa cells assessed as accumulation of cells at G2/M phase after 24 hrs by propidium iodide staining based flow cytometric analysis; format: functional; how it was run: as §1
HeLa [4] = experiment: Antiproliferative activity against human HeLa cells after 72 hrs by MTT assay; format: functional, cell-based
Jurkat [5] = experiment: Cell cycle arrest in human Jurkat cells assessed as decrease in accumulation of cells at S phase after 24 hrs by propidium iodide staining based flow cytometric analysis; format: functional; how it was run: as §1
HeLa [6] = experiment: Induction of apoptosis in human HeLa cells assessed as appearance of cleaved caspase-8 protein at 250 to 500 nM after 24 to 48 hrs by Western blot analysis; format: functional, cell-based
How it was run: (§3)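 HeLa cells treated for 24 or 48 h, washed twice with ice-cold PBS and lysed on ice 30 min; lysates spun at 15000 ×g, 4 °C. Protein (20 μg) resolved by SDS–PAGE on 7.5–15% gels and blotted to PVDF. Specific primary antibodies for 2 h at room temperature, then peroxidase secondary for 60 min, ECL detection. Membranes stripped and reprobed for β-actin as loading control.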

HeLa [7] = experiment: Downregulation of Bcl-2 expression in human HeLa cells at 250 to 500 nM after 24 to 48 hrs by Western blot analysis; format: functional, cell-based; how it was run: as §3
A549 = experiment: Antiproliferative activity against human A549 cells after 72 hrs by MTT assay; format: functional, cell-based; details: A549, 72 h
HeLa [8] = experiment: Induction of apoptosis in human HeLa cells assessed as disappearance of uncleaved caspase-2 protein at 250 to 500 nM after 24 to 48 hrs by Western blot analysis; format: functional, cell-based; how it was run: as §3
HeLa [9] = experiment: Induction of survivin phosphorylation at Thr34 in human HeLa cells at 250 to 500 nM after 24 to 48 hrs by Western blot analysis
Bos taurus = species on record: Bos taurus; experiment: Displacement of [3H]colchicine from tubulin in bovine brain at 5 uM DEAE-cellulose filter method
Jurkat [10] = experiment: Antiproliferative activity against human Jurkat cells after 72 hrs by MTT assay; format: functional, cell-based
How it was run: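 Cells seeded at 8 × 10³ per well and incubated 18 h at 37 °C, 5% CO₂, then exposed to a range of compound concentrations for 72 h at 37 °C. Jurkat and HL-60 were grown in RPMI-1640, the others in DMEM, with penicillin, streptomycin and 10% FBS. DMSO stocks (10 mM); DMSO ≤0.25% final. Viability by MTT. […] Mean ± SE of ≥3 independent experiments.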

HeLa [11] = experiment: Effect on Bax expression in human HeLa cells at 250 to 500 nM after 24 to 48 hrs by Western blot analysis; format: functional, cell-based; how it was run: as §3
HeLa [12] = experiment: Downregulation of Mcl-1 expression in human HeLa cells at 250 to 500 nM after 24 hrs by Western blot analysis; format: functional, cell-based; how it was run: as §3
HT-29 = experiment: Ratio of CA-4 IC50 to compound IC50 for human HT-29 cells after 72 hrs by MTT assay; format: functional
HeLa [13] = experiment: Effect on cyclin B expression in human HeLa cells at 250 to 500 nM after 24 hrs by Western blot analysis; format: functional, cell-based; how it was run: as §3
MCF7 = experiment: Ratio of CA-4 IC50 to compound IC50 for human MCF7 cells after 72 hrs by MTT assay; format: functional
[14] = Growth inhibition of human resting PBL after 72 hrs by MTT assay; format: cell-based; details: resting peripheral blood lymphocytes (PBL)
[15] = Antiproliferative activity against human taxol-resistant A549-T12 cells expressing tubulin mutant gene after 72 hrs by MTT assay; format: functional, cell-based; details: A549, 72 h; how it was run: as §2

**Q.** With `CCOc1ccc(-c2sc(NC)nc2-c2cc(OC)c(OC)c(OC)c2)cc1` as the molecule, how does the IC50 (HL-60) read?
**A.** 1.8 nM

**Q.** And the Activity (Jurkat [1])?
**A.** Dose-dependent effect

**Q.** And the IC50 [2]?
**A.** 14.5 nM

**Q.** And the Activity (HeLa [3])?
**A.** Dose-dependent effect

**Q.** What about the IC50 (HeLa [4]) of the same molecule?
**A.** 13.2 nM

**Q.** What about the Activity (Jurkat [5]) of the same molecule?
**A.** Dose-dependent effect

**Q.** What about the Activity (HeLa [6]) of the same molecule?
**A.** Active

**Q.** And the Activity (HeLa [7])?
**A.** Active

**Q.** And the IC50 (A549)?
**A.** 38.6 nM

**Q.** What about the Activity (HeLa [8]) of the same molecule?
**A.** Active

**Q.** And the Activity (HeLa [9])?
**A.** Active

**Q.** What about the inhibition (Bos taurus) of the same molecule?
**A.** 83%

**Q.** What about the IC50 (Jurkat [10]) of the same molecule?
**A.** 1.7 nM

**Q.** And the Activity (HeLa [11])?
**A.** inactive

**Q.** What about the Activity (HeLa [12]) of the same molecule?
**A.** Active

**Q.** What about the “Ratio IC50” value (HT-29) of the same molecule?
**A.** 1000

**Q.** And the Activity (HeLa [13])?
**A.** inactive

**Q.** And the “Ratio IC50” value (MCF7)?
**A.** 15

**Q.** And the GI50 at 72 h [14]?
**A.** 443 nM

**Q.** What about the IC50 [15] of the same molecule?
**A.** 21.5 nM
